Laboratory results: ChEMBL document CHEMBL1165849, “New structures and bioactivity properties of jasplakinolide (jaspamide) analogues from marine sponges” (2010)
Calls of active or inactive are those of the source. The calls are words filed in the database; no cut-off is given here.

Columns and labels:
MCF7 = experiment: Growth inhibition of human MCF7 cells by sulforhodamine B assay; format: functional
HCT-116 = experiment: Growth inhibition of human HCT116 cells by sulforhodamine B assay; format: functional
HeLa = experiment: Cytotoxicity against human HeLa cells at 80 nM after 34 hrs by microfilament disruption assay; format: functional, cell-based
HCT-15 = experiment: Growth inhibition of human HCT15 cells by sulforhodamine B assay; format: functional
Outline: (§1)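 Tested by NCI in the NCI-DTP 60 cell line panel screen; GI50 was derived, with TGI and LC50 from the same data.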

OVCAR-3 = experiment: Growth inhibition of human OVCAR-3 cells by sulforhodamine B assay; format: functional; outline: as §1
SF-539 = experiment: Growth inhibition of human SF539 cells by sulforhodamine B assay; format: functional; outline: as §1
786-0 = experiment: Growth inhibition of human 786-0 cells by sulforhodamine B assay; format: functional; outline: as §1
M14 = experiment: Growth inhibition of human M14 cells by sulforhodamine B assay; format: functional; outline: as §1
HOP-62 = experiment: Growth inhibition of human HOP62 cells by sulforhodamine B assay; format: functional; outline: as §1
[1] = Growth inhibition of human […] cells by sulforhodamine B assay; format: functional; outline: as §1

With `C/C1=C\[C@H](C)C[C@H](C)OC(=O)C[C@H](c2ccc(O)cc2)NC(=O)[C@@H](C[C@@]2(O)C(=O)Nc3ccccc32)N(C)C(=O)C(C)NC(=O)[C@@H](C)C1` (stereo partly specified) the GI50 (MCF7; Homo sapiens, MCF7) was over 10000 nM, the GI50 (HCT-116; Homo sapiens, HCT-116) was over 10000 nM and the Activity (HeLa) was “inactive”.

In the case of `C/C1=C\[C@H](C)C[C@H](C)OC(=O)C[C@H](c2ccc(O)cc2)NC(=O)[C@@H](Cc2c(Br)[nH]c3ccccc23)N(C)C(=O)[C@H](C)NC(=O)CC1`, the Activity (HeLa) is reported as “Active”.

With `C/C1=C\[C@H](C)C[C@H](C)OC(=O)C[C@H](c2ccc(O)cc2)NC(=O)[C@@H](Cc2ncnc3ccccc23)N(C)C(=O)C(C)NC(=O)[C@@H](C)C1` (stereo partly specified) the Activity (HeLa) was “inactive”.

For `C=C1C[C@H](C)C(=O)N[C@@H](C)C(=O)N(C)[C@H](CC2(OC)OC(=O)Nc3ccccc32)C(=O)N[C@@H](c2ccc(O)cc2)CC(=O)O[C@@H](C)C[C@@H](C)C1=O` (stereo partly specified), the Activity (HeLa) was “inactive”.

For `C=C1C[C@H](C)C(=O)N[C@@H](C)C(=O)N(C)[C@H](Cc2c(Br)[nH]c3ccccc23)C(=O)N[C@@H](c2ccc(O)cc2)CC(=O)O[C@@H](C)C[C@@H](C)[C@@H]1O`, the Activity (HeLa) was “inactive”.

In the case of `C=C1C[C@H](C)C(=O)N[C@@H](C)C(=O)N(C)[C@H](Cc2c(Br)[nH]c3ccccc23)C(=O)N[C@@H](c2ccc(O)cc2)CC(=O)O[C@@H](C)C[C@@H](C)[C@H]1O`, the Activity (HeLa) is reported as “inactive”.

With `COC1(C[C@@H]2C(=O)N[C@@H](c3ccc(O)cc3)CC(=O)O[C@@H](C)C[C@@H](C)/C=C(\C)C[C@H](C)C(=O)N[C@@H](C)C(=O)N2C)OC(=O)Nc2ccccc21` (stereo in doubt; 5) the Activity (HeLa) was “inactive”.

Work on `COC1(C[C@@H]2C(=O)N[C@@H](c3ccc(O)cc3)CC(=O)O[C@@H](C)C[C@@H](C)/C=C(\C)C[C@H](C)C(=O)N[C@@H](C)C(=O)N2C)OC(=O)Nc2ccccc21` (stereo in doubt; 5) [JASPLAKINOLIDEP] yielded a GI50 (MCF7) of 4900 nM and a GI50 (HCT-116; Homo sapiens, HCT-116) of 350 nM.

In the case of `COC1(C[C@@H]2C(=O)N[C@@H](c3ccc(O)cc3)CC(=O)O[C@@H](C)C[C@@H](C)/C=C(\C)C[C@H](C)C(=O)N[C@@H](C)C(=O)N2C)OC(=O)Nc2ccccc21` (stereo in doubt; 6), the Activity (HeLa) is reported as “inactive”.

With `COC1(C[C@@H]2C(=O)N[C@@H](c3ccc(O)cc3)CC(=O)O[C@@H](C)C[C@@H](C)/C=C(\C)C[C@H](C)C(=O)N[C@@H](C)C(=O)N2C)OC(=O)Nc2ccccc21` (stereo in doubt; 6) [JASPLAKINOLIDEP] the GI50 (MCF7) was 2400 nM and the GI50 (HCT-116) was 380 nM.

Work on `C/C1=C\[C@H](C)C[C@H](C)OC(=O)C[C@H](c2ccc(O)cc2)NC(=O)[C@@H](Cc2c(Br)[nH]c3ccccc23)N(C)C(=O)[C@H](CO)NC(=O)[C@@H](C)C1` [JASPAMIDE E] yielded a GI50 (HCT-15) of 970 nM, a GI50 (OVCAR-3) of 530 nM and a GI50 (SF-539) of 170 nM. For the same compound, the GI50 (786-0) was 180 nM, the GI50 (M14) was 78 nM and the GI50 (MCF7; Homo sapiens, MCF7) was 180 nM. The GI50 (HCT-116; Homo sapiens, HCT-116) was 140 nM, the GI50 (HOP-62) was 140 nM and the Activity (HeLa) was “inactive”. The GI50 [1] was 22 nM.

With `C/C1=C\[C@H](C)C[C@H](C)OC(=O)C[C@H](c2ccc(O)cc2)NC(=O)[C@@H](Cc2c(Br)[nH]c3ccccc23)N(C)C(=O)[C@H](C)NC(=O)[C@@H](C)C1` [JASPAMIDE] the GI50 (HCT-15) was 690 nM, the GI50 (OVCAR-3) was 40 nM and the GI50 (SF-539) was 300 nM. The GI50 (786-0) was 20 nM, the GI50 (M14) was 56 nM and the GI50 (HCT-116; Homo sapiens, HCT-116) was 100 nM. For the same compound, the GI50 (HOP-62) was 150 nM, the Activity (HeLa) was “Active” and the GI50 [1] was 31 nM.

`C=C1C[C@H](C)C(=O)N[C@@H](C)C(=O)N(C)[C@H](Cc2c(Br)[nH]c3ccccc23)C(=O)N[C@@H](c2ccc(O)cc2)CC(=O)O[C@@H](C)C[C@@H](C)C1=O` [JASPLAKINOLIDE B] showed a GI50 (HCT-15) of 6600 nM, a GI50 (OVCAR-3) of 110 nM and a GI50 (SF-539) of 64 nM. For the same compound, the GI50 (786-0) was 510 nM, the GI50 (M14) was 53 nM and the GI50 (MCF7; Homo sapiens, MCF7) was 130 nM. For the same compound, the GI50 (HCT-116; Homo sapiens, HCT-116) was under 1 nM, the GI50 (HOP-62) was 140 nM and the Activity (HeLa) was “inactive”. It also gave a GI50 [1] of 1.9 nM.

In the case of `C/C1=C\[C@H](C)C[C@H](C)OC(=O)C[C@H](c2ccc(O)cc2)NC(=O)[C@@H](C[C@]2(O)C(=O)Nc3ccccc32)N(C)C(=O)C(C)NC(=O)[C@@H](C)C1` (stereo partly specified) [JASPLAKINOLIDE S], the GI50 (MCF7; Homo sapiens, MCF7) is reported as 2300 nM, the GI50 (HCT-116; Homo sapiens, HCT-116) is reported as 810 nM and the Activity (HeLa) is reported as “inactive”.
